Four compounds from ChEMBL document CHEMBL3525985, “Regiospecificity and stereospecificity of human UDP-glucuronosyltransferases in the glucuronidation of estriol, 16-epiestriol, 17-epiestriol, and 13-epiestradiol” (Drug Metab Dispos, 2013) can be followed below.

SMILES strings stand for the structures.

Common to all, as to format: ADME
The test system of data set [1] is Liver microsome. As to the kind of experiment: Drug metabolism in human liver microsomes assessed as 17-epiestriol-3-glucuronide formation after 15 to 60 mins by Michaelis-Menten equation analysis in presence of UDPGA. In short, it runs like this: (§1)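 Pooled human liver microsomes (30 donors), 0.5 or 10 µg, with alamethicin at 5% of total protein. Incubated with 50 mM phosphate pH 7.4, 10 mM MgCl₂, 5 mM UDPGA and 10% DMSO for 15–60 min at 37°C. Each glucuronide regioisomer quantified by HPLC, in triplicate, with substrate consumption at or below 10%.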
For orientation: Liver microsomes are vesicles of endoplasmic reticulum, rich in cytochrome P450 enzymes.

The target in data set [2] is T1, UDP-glucuronosyltransferase 1A10 (Homo sapiens, UniProt Q9HAW8).
T1 sequence (Q9HAW8 whole entry): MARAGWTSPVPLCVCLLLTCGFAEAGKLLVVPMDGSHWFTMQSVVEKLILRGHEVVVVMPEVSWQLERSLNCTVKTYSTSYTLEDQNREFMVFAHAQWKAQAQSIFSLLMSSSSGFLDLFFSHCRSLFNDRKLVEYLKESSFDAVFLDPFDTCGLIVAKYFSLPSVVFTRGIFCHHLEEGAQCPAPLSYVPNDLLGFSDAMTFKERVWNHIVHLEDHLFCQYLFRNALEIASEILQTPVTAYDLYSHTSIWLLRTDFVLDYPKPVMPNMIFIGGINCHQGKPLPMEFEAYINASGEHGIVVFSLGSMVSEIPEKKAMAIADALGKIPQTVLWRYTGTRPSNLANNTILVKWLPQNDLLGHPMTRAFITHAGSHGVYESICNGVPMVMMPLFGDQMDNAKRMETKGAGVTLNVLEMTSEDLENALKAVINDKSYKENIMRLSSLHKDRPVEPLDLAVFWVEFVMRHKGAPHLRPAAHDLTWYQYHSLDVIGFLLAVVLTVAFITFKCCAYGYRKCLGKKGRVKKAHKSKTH
As to the kind of experiment: Drug metabolism assessed as recombinant human C-terminal His-tagged UGT1A10-mediated 17-epiestriol-3-glucuronide formation at 200 uM after 15 to 60 mins by HPLC analysis in presence of UDPGA. The note with it: recombinant enzyme. The method in brief: (§2)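 Screening at a single substrate concentration of 200 μM, in triplicate. The reaction used 5 or 50 µg of UGT-enriched insect cell membranes in 50 mM phosphate pH 7.4 with 10 mM MgCl₂ and 5 mM UDPGA, 10% final DMSO. Incubation was 15–60 min at 37°C. Perchloric acid stopped the reaction and supernatants were analysed by HPLC. Controls lacked UDPGA. Rates were normalized to relative UGT expression level.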

The subject of data set [3] is Liver microsome. As to the kind of experiment: Drug metabolism in human liver microsomes assessed as 16-epiestriol-3-glucuronide formation after 15 to 60 mins by Michaelis-Menten equation analysis in presence of UDPGA. In short, it runs like this:
as §1

In data set [4] the target is T1, UDP-glucuronosyltransferase 1A10. The experiment in a line: Inhibition of recombinant human C-terminal His-tagged UGT1A10 after 15 to 60 mins by Michaelis-Menten equation analysis in presence of UDPGA. In short, it runs like this: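 Kinetics with His-tagged UGT-enriched insect-cell membranes (5 or 50 µg): aglycone 0.2–300 µM in 10% DMSO, 5 mM UDPGA, 10 mM MgCl₂, 50 mM phosphate pH 7.4, 15–60 min at 37°C. Substrate consumption kept at or below 10%. Glucuronides quantified by HPLC in triplicate, rates normalized to expression, and data fitted to Michaelis-Menten.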

The target in data set [5] is T2, UDP-glucuronosyltransferase 1A3 (Homo sapiens, UniProt P35503).
T2 sequence (P35503 whole entry): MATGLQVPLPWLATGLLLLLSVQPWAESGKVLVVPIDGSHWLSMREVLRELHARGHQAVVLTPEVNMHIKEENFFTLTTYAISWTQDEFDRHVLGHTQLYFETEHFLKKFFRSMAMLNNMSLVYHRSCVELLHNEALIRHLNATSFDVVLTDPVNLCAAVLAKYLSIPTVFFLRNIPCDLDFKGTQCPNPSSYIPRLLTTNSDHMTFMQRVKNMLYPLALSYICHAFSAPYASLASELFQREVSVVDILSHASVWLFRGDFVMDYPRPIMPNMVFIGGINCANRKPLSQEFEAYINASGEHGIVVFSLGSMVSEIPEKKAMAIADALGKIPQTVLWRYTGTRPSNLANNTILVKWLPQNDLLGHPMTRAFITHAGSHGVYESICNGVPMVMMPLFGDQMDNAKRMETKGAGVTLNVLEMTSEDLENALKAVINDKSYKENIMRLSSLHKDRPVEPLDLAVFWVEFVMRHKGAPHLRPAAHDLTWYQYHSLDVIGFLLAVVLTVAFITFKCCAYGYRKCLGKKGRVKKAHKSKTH
As to the kind of experiment: Drug metabolism assessed as recombinant human C-terminal His-tagged UGT1A3-mediated estradiol-3-glucuronide formation at 200 uM after 15 to 60 mins by HPLC analysis in presence of UDPGA. The note with it: recombinant enzyme. The method in brief:
as §2

A short description of data set [6]: Drug metabolism in human intestine microsomes assessed as estriol-3-glucuronide formation after 15 to 60 mins by Michaelis-Menten equation analysis in presence of UDPGA. The method in brief:
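Pooled human intestine microsomes (6 donors), 0.5 or 10 µg, with alamethicin at 5% of total protein. Incubated with 50 mM phosphate pH 7.4, 10 mM MgCl₂, 5 mM UDPGA and 10% DMSO for 15–60 min at 37°C. Each glucuronide regioisomer quantified by HPLC, in triplicate, with substrate consumption at or below 10%.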

Data set [7] has as its target T3, UDP-glucuronosyltransferase 1A1 (Homo sapiens, UniProt P22309).
T3 sequence (P22309 whole entry): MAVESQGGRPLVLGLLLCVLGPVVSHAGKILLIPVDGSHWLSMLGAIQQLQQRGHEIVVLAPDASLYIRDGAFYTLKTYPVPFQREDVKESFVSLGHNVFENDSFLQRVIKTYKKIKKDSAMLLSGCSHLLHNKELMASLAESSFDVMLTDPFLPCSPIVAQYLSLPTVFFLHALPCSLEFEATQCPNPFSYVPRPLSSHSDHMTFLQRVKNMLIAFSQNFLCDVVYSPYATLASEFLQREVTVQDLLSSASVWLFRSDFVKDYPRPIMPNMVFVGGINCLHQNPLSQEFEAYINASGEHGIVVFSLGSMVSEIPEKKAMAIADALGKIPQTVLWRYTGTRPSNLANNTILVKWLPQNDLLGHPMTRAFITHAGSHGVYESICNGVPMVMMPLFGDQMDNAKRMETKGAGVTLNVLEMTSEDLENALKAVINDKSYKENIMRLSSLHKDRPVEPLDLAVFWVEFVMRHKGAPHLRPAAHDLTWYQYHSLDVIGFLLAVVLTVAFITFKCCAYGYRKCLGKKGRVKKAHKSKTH
The experiment in a line: Drug metabolism assessed as recombinant human C-terminal His-tagged UGT1A1-mediated estriol-3-glucuronide formation at 200 uM after 15 to 60 mins by HPLC analysis in presence of UDPGA. The following applies: recombinant enzyme. In short, it runs like this: as §2

A word on the Km: it is the substrate concentration at which the rate is half of its maximum. As usually defined, the Vmax is the rate approached at saturating substrate. On to `C[C@]12CC[C@@H]3c4ccc(O)cc4CC[C@H]3[C@@H]1C[C@@H](O)[C@H]2O`, for which, in the data set on Liver microsome [1], the Km was determined as 380 µM and the Vmax is reported as 805 pmol/min/mg. Also, the Drug metabolism result in data set [2] is “metabolite_detected”.
For orientation: Ki means a measure of affinity in units of concentration, obtained from inhibition or displacement. For the compound `C[C@]12CC[C@@H]3c4ccc(O)cc4CC[C@H]3[C@@H]1C[C@H](O)[C@@H]2O` [EPIESTRIOL], in the data set on Liver microsome [3], the Km was found to be 2380 µM and the Vmax came to 569 pmol/min/mg. Further, in data set [4], the Ki is 98.1 µM.
For `C[C@]12CC[C@@H]3c4ccc(O)cc4CC[C@H]3[C@@H]1CC[C@@H]2O` [ESTRADIOL], in data set [5], the Drug metabolism result is “metabolite_detected”.
As to `C[C@]12CC[C@@H]3c4ccc(O)cc4CC[C@H]3[C@@H]1C[C@@H](O)[C@@H]2O` [ESTRIOL], in data set [6], the Km was determined as 75 µM and the Vmax is listed as 839 pmol/min/mg. Also, in data set [7], the Drug metabolism entry is “metabolite_detected”.
